Laboratory results from the EternaBench riboswitch data.

Test system: MS2 coat protein
Assay: apparent Kd, MS2 coat protein; higher = weaker binding; RNA-MaP array; FMN 200 µM where present
Summary of the method: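 Green signal from SNAP-549-labelled MS2 coat protein was normalised to red-channel RNA signal and to the median Fmax of control clusters. The protein was titrated from 0.7 or 1.5 nM, doubling to 3 µM, without and then with constant ligand, over designs transcribed by stalled E. coli RNA polymerase on Illumina sequencing-chip clusters, in 100 mM Tris-HCl pH 7.5, 80 mM KCl, 4 mM MgCl2, BSA, DTT, yeast tRNA and Tween-20. The apparent Kd is the median of filtered per-cluster binding-curve fits.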

[1] = designed as: OFF switch for flavin mononucleotide, no ligand
[2] = ligand present: flavin mononucleotide, designed as: OFF switch for flavin mononucleotide
[3] = designed as: ON switch for flavin mononucleotide, no ligand
[4] = ligand present: flavin mononucleotide, designed as: ON switch for flavin mononucleotide

## CUGUUUUUCGCAGGAUAUGCUCCUCCUUUAUUAGCAGAAGGGCGUUAAACAUGAGGAUCACCCAUGUAUGGUAAUGACAUUUUC
[1]
  apparent Kd: 33.6 nM
[2]
  apparent Kd: 209 nM

## CUUAUGUGAGGAUAUCAGUAGUAAAAAAAUAAAAUUACUACUGAGAAGGCACAUGAGGAUCACCCAUGUUCCUC
[1]
  apparent Kd: 115 nM
[2]
  apparent Kd: 429 nM

## CUUCUUGGGCAAGGAUAUCCUGUGCGGUUCCGGCUCGUGUCUGUCACAUGAGGAUCACCCAUGUGGGAGAAGGUGCCUGCGGUC
[1]
  apparent Kd: 6.15 nM
[2]
  apparent Kd: 6.79 nM

## CUUGAAUAAGUGAGGAUAUACUGUUAGUAAUGAUUGUAGAAGGUACAUGAGGAUCACCCAUGUUUAUUCAUAAU
[1]
  apparent Kd: 18.2 nM
[2]
  apparent Kd: 18.3 nM

## CUUGUGUAAGGAUAUCGAGUAGAACGCUCGAGUUCUGAGCUCGAGAAGGUACAUGAGGAUCACCCAUGUUAAAA
[1]
  apparent Kd: 40.1 nM
[2]
  apparent Kd: 66.2 nM

## CUUUAACACCAGAAGGACAUGAGGAUCACCCAUGUAGGAUAUGGGACUCCUAGUAGGCAUAUUGUGCUUCCGGUAGGACAAGGA
[3]
  apparent Kd: 478 nM
[4]
  apparent Kd: 62.2 nM

## CUUUAGUGAGGAUAUCAGUAGUAAUACAAUAGUAUUACUACUGAGAAGGCACAUGAGGAUCACCCAUGUUUCUC
[1]
  apparent Kd: 31 nM
[2]
  apparent Kd: 136 nM

## CUUUAGUGAGGAUAUCAGUGGUAAUACAAUAGUAUUACUACUGAGAAGGCACAUGAGGAUCACCCAUGUUCCUC
[1]
  apparent Kd: 26.6 nM
[2]
  apparent Kd: 155 nM

## CUUUAGUGAGGAUAUCUGGCUUCGAUCGUGAGAUCGAGGCUAGAGAAGGCACAUGAGGAUCACCCAUGUUCCUC
[1]
  apparent Kd: 40.1 nM
[2]
  apparent Kd: 439 nM

## CUUUAGUGAGGAUAUCUGGCUUCGAUCGUGAGAUCGAGGCUAGAGAAGGCACAUGAGGAUCACCCAUGUUCCUU
[1]
  apparent Kd: 15.4 nM
[2]
  apparent Kd: 34.7 nM

## CUUUAUCACUAUACAUGAGGAUCACCCAUGUUAUCAUCAUGAGAGGAUAUCGUAUUUGGAUUUUUCGAGAAGGCUCUAUUGUAU
[3]
  apparent Kd: 152 nM
[4]
  apparent Kd: 53.9 nM

## CUUUGCGUUAGAGGAUAUAUUGUGUGUUACACAAUAGAAGGCUAAACAAACAUGAGGAUCACCCAUGUUGUCCAUGUCGUCGGC
[3]
  apparent Kd: 16.8 nM
[4]
  apparent Kd: 21 nM

## CUUUUAUAAUAGAAGGUAGACUUUAAGUGGAUCACCCAUGUGUAGGUACUAAGGAUAUGUAGUUACAUGAGGAUCACCCAUGUU
[3]
  apparent Kd: 172 nM
[4]
  apparent Kd: 143 nM

## CUUUUAUAAUAGAAGGUUGACUUUAAGUGGAUCACCCAUGUGUAGGUACAAAGGAUAUGUAGUUACAUGAGGAUCACCCAUGUU
[3]
  apparent Kd: 306 nM
[4]
  apparent Kd: 201 nM

## CUUUUGGCAGGAUAUGCUUUUUUUGACAUGAGGAUCACCCAUGUGAUGCAUUUUGGGUUUGCAGAAGGGCCUGAGU
[1]
  apparent Kd: 63.5 nM
[2]
  apparent Kd: 87.5 nM

## CUUUUGUGAGGAUAUCAGGUGUGCUAGCGUACUGGUACAUCUGAGAAGGCACAUGAGGAUCACCCAUGUUCCUU
[1]
  apparent Kd: 13.4 nM
[2]
  apparent Kd: 29.2 nM

## CUUUUGUGAGGAUAUCAGUAGUAAAAAAAUAAAAUUACUACUGAGAAGGCACAUGAGGAUCACCCAUGUUCCUC
[1]
  apparent Kd: 30.7 nM
[2]
  apparent Kd: 237 nM

## CUUUUGUGAGGAUAUCAGUAGUAAAAUAAUAAAAUUACUACUGAGAAGGCACAUGAGGAUCACCCAUGUUCCUC
[1]
  apparent Kd: 32.5 nM
[2]
  apparent Kd: 174 nM

## CUUUUGUGAGGAUAUCAGUAGUAAAUAAAUAUAAUUACUACUGAGAAGGCACAUGAGGAUCACCCAUGUUCCUC
[1]
  apparent Kd: 39.7 nM
[2]
  apparent Kd: 274 nM

## CUUUUGUGAGGAUAUCAGUAGUAAAUUAAUAAAAUUACUACUGAGAAGGCACAUGAGGAUCACCCAUGUUCCUU
[1]
  apparent Kd: 14.5 nM
[2]
  apparent Kd: 29.5 nM

## CUUUUGUGAGGAUAUUAGUAUUAAAUAAAUAAAAUUACUACUGAGAAGGCACAUGAGGAUCACCCAUGUUCCUC
[1]
  apparent Kd: 30.3 nM
[2]
  apparent Kd: 131 nM

## CUUUUUUUUGUGAGGAUAUACUGUUAUUAAAGUUAGUAGAAGGUACAUGAGGAUCACCCAUGUUAAUUACUCUA
[1]
  apparent Kd: 14.1 nM
[2]
  apparent Kd: 14.9 nM

## GAAAAACAUGAGGAUCACCCAUGUAGAAAUAUGGGAGGAUAUACAAAGACGAAAGUCAAAGUAGAAGGCCUAAAAG
[3]
  apparent Kd: 125 nM
[4]
  apparent Kd: 31 nM

## GAAAAACAUGAGGAUCACCCAUGUAGAAAUAUGGGAGGAUAUACAAAGUCGAAAGACAAAGUAGAAGGCCUAAAAG
[3]
  apparent Kd: 146 nM
[4]
  apparent Kd: 26.9 nM

## GAACUGAAGCAUAGCUUUAGUCGUACAUGAGGAUCACCCAUGUAGGAUAUGGUAGGCUUAGCUUACUAGAAGGAUAGAGUGAUC
[1]
  apparent Kd: 140 nM
[2]
  apparent Kd: 66.8 nM

## GAACUGAAGCAUGGCUUUAGUCGUACAUGAGGAUCACCCAUGUAGGAUAUGGUAGGCAUAGCUUACUAGAAGGAUAGAGUGAUC
[1]
  apparent Kd: 187 nM
[2]
  apparent Kd: 63.4 nM

## GAAGACAUAGUUCAGGAUAUAGGAAUAGUCACAUGAGGAUCACCCAUGUGCAUUUAUAUGCGCACUUAGAAGGGAGGUAGUUAUC
[3]
  apparent Kd: 36.3 nM
[4]
  apparent Kd: 41 nM

## GAAGCACGCAUUAACAUGAGGAUCACCCAUGUGAAAACACGUGAGGAUAUGGAUCUGAAGAAGAUCCAGAAGGCACCGUGCUAA
[3]
  apparent Kd: 5.44 nM
[4]
  apparent Kd: 4.78 nM

## GAAGGGUAUGAGAAGGCAUAAUUUAUAUUACCACAUGUUUACAUGAGGAUCACCCAUGUUUCCUAUGAGGAUAUCAUACCGAGA
[1]
  apparent Kd: 12.4 nM
[2]
  apparent Kd: 12.7 nM

## GAAGUUAGAGGAUAUACAUGAGGAUCACCCAUGUGUGUUGUGAACAAUGUAUGUUUAUGUAGAAGGCUAACUUC
[1]
  apparent Kd: 79.4 nM
[2]
  apparent Kd: 241 nM

## GAAUAAUUGAUCCAAUUUUACAACAUGAGGAUCACCCAUGUGCAGGAUAUCGUGUGUGUUAUAUACGAGAAGGGCAAGAACUGU
[1]
  apparent Kd: 381 nM
[2]
  apparent Kd: 448 nM

## GAAUAAUUGAUCCUUUUUUAUUACAUGAGGAUCACCCAUGUGCAGGAUAUCGAGAGUUUUAGAUUCGAGAAGGGCAAGAACUGU
[1]
  apparent Kd: 905 nM
[2]
  apparent Kd: 629 nM

## GAAUUCGCAUGAGGAUAUGCACUCAUUUCAUGUGCAGAAGGUAUAACAUUAGACAUGAGGAUCACCCAUGUAUUGGUCAGUAAC
[3]
  apparent Kd: 15 nM
[4]
  apparent Kd: 13.4 nM

## GACAUGAGGAUCACCCAUGUCCCUCCAGAAGGCUGGCGCGCGAAACCGAUCUCGGUUCCGGGCACAGAGGAUAUGGGCGGUUGG
[3]
  apparent Kd: 198 nM
[4]
  apparent Kd: 26.1 nM

## GACAUGGUCCAGAAGGGCUAUCUAUUUAAGUACGAUUUAGAACAGCAUAGCAGGAUAUGGCUAACAUGAGGAUCACCCAUGUUC
[3]
  apparent Kd: 20.5 nM
[4]
  apparent Kd: 9.26 nM

## GACGCUGACCGAGGAUAUACAAUAAAACAACAAACACCUCGUGUCAGAACAUGAGGAUCACCCAUGUAGAAGGCGGCAGGUCUA
[1]
  apparent Kd: 48.6 nM
[2]
  apparent Kd: 127 nM

## GACGGUGAUGUAGGAUAUACGCUGGAUAACAGCGUAGAAGGACAUGAGGAUCACCCAUGUAAAGUGUCUCUAAAUAACACCGUC
[1]
  apparent Kd: 20.7 nM
[2]
  apparent Kd: 47.5 nM

## GACUCGCGCACAGGAUAUCCACAGAGCGGACGUGGAGAAGGGUGACAUGAGGAUCACCCAUGUACGUGAGUCUAGAUCACUUCC
[3]
  apparent Kd: 52.4 nM
[4]
  apparent Kd: 31 nM

## GACUCGCGCACAGGAUAUCCACGGAGCGGACGUGGAGAAGGGUGACAUGAGGAUCACCCAUGUACGUGAGUCUAGAUCACUUCC
[3]
  apparent Kd: 67.2 nM
[4]
  apparent Kd: 25 nM

## GACUUGUCAGGAUAUCUUACAUAAACAUCGUAGUUACAAUUGGAGAAGGGACAUGAGGAUCACCCAUGUUUGCG
[1]
  apparent Kd: 25.1 nM
[2]
  apparent Kd: 29.3 nM

## GAGAAGUCAGGAUAUGCAUGGCGGGACUUGCGUCGUGGCGUGCAGAAGGGACAUGAGGAUCACCCAUGUAAAGA
[1]
  apparent Kd: 53 nM
[2]
  apparent Kd: 49 nM

## GAGACACAUGAGGAUCACCCAUGUGAGGAUAUCCGAAGGACCAAAUUAAGAAUUAAAGGGAGAAGGCACAUAAA
[1]
  apparent Kd: 27 nM
[2]
  apparent Kd: 25.9 nM

## GAGCCUAAUGAGAAGGUGUGUAUAAAUUAUAUACAAGGAUAUCGGUCGAGCGUGUUGACAUGAGGAUCACCCAUGUUGAGGCUU
[3]
  apparent Kd: 7.86 nM
[4]
  apparent Kd: 5.29 nM

## GAGGACUGAUAAUAAUGUAGAAAUACAUGAGGAUCACCCAUGUAGGAUAUCGUCAGGAAUACUGACGAGAAGGACAUACAGUCC
[1]
  apparent Kd: 16 nM
[2]
  apparent Kd: 23.2 nM

## GAGGUAUUCGUAGGAUAUCCGUCGCCACCGUGUGGAGAAGGACGAACAUGAGGAUCACCCAUGUAUCAUGGUGUGGACGCUGUC
[1]
  apparent Kd: 61.8 nM
[2]
  apparent Kd: 61.7 nM

## GAUAAACAUGAGGAUCACCCAUGUGAGGAUAUGCGUACGUUGUCCGUAGGCGACGUGCGCAGAAGGCGCAAGGU
[1]
  apparent Kd: 99.4 nM
[2]
  apparent Kd: 216 nM

## GAUAGAGAGCAGGAUAUCUUGGAUAAGUAUUGUAGAGAAGGGCUCACAUGAGGAUCACCCAUGUGGUCCUAGAU
[1]
  apparent Kd: 14.2 nM
[2]
  apparent Kd: 34.2 nM

## GAUAGGACAGAGAAGGUACGUGCUAGAGAUACUAGCAAAAUUUCCUCACAUGAGGAUCACCCAUGUAAGGAUAUCUGUCCUAUC
[1]
  apparent Kd: 4.44 nM
[2]
  apparent Kd: 4.8 nM

## GAUAUGGGAGGAUAUGCAUAGAUAAAGAAACAUGUUCAACCACAUGAGGAUCACCCAUGUAGAAGGCCCAUAUC
[1]
  apparent Kd: 31.9 nM
[2]
  apparent Kd: 147 nM

## GAUCCACAUGAGGAUCACCCAUGUGAGGAUAUGAUACUAUGUACUUCGGUACAUAGUAUCAGAAGGCACGGAUC
[1]
  apparent Kd: 27.1 nM
[2]
  apparent Kd: 31.6 nM

## GAUCGUUCUGUUAGGAUAUGCUUUGGGCUUCCGCAGUAGAAGGAACAUGAGGAUCACCCAUGUCCGAUGCCGUC
[1]
  apparent Kd: 25.6 nM
[2]
  apparent Kd: 28.1 nM

## GAUCUGAUAGGAUAUACAUGAGGAUCACCCAUGUGCGAGCUAGCGAAAGCUAGCUCAGGUAGAAGGGUCAGAUC
[1]
  apparent Kd: 12 nM
[2]
  apparent Kd: 15.5 nM

## GAUGUAUUCGUAGGAUAUCCGUCGCCACCGUGUGGAGAAGGACGAACAUGAGGAUCACCCAUGUAUCAUGGUGUGGACGCUUUC
[1]
  apparent Kd: 287 nM
[2]
  apparent Kd: 315 nM

## GAUUAACAUGAGGAUCACCCAUGUGAGGAUAUGGAAUGGCUCACUUUUCGAUUCCCGUCUAGAAGGCACAUCUU
[1]
  apparent Kd: 54.6 nM
[2]
  apparent Kd: 53.3 nM

## GAUUAUAAGUAAGGAUAUGUAUAUGAAACAUAUACAGAAGGUACAUGAGGAUCACCCAUGUUCUUGCAGCGUGAAUAUGUAAUC
[1]
  apparent Kd: 19.1 nM
[2]
  apparent Kd: 28.5 nM

## GAUUCGGGAGGAUAUACAUGAGGAUCACCCAUGUGUUUUUUGUGUGUUUUGUUAUCGUGUAGAAGGUUUGGGUC
[1]
  apparent Kd: 117 nM
[2]
  apparent Kd: 172 nM
